Data from PMC3985699 (Journal of the American Chemical Society, 2014).
Converted amounts (≈) assume the structure as drawn.

Key:
S. aureus ATCC 29213 = experiment: MIC by microdilution; assay type: cell-based; conditions: Staphylococcus aureus, ATCC29213
How it was run: (§1)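 S. aureus was tested by CLSI broth microdilution in cation-adjusted Mueller Hinton II broth, final inoculum 5 × 10⁵ CFU/mL, 35 °C, read after 16–20 or 20–24 h; oxacillin was tested with 2% NaCl. MIC was the lowest concentration without visible growth, in triplicate. For ATCC 29213, inocula of 5 × 10⁶ and 5 × 10⁷ CFU/mL were also tested.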

S. aureus ATCC 27660 = experiment: MIC by microdilution; assay type: cell-based; conditions: Staphylococcus aureus, ATCC27660
How it was run: as §1

S. aureus NRS100 (COL) = experiment: MIC by microdilution; assay type: cell-based; conditions: Staphylococcus aureus
How it was run: as §1

S. aureus NRS119 = experiment: MIC by microdilution; assay type: cell-based; conditions: Staphylococcus aureus
How it was run: as §1

S. aureus NRS120 = experiment: MIC by microdilution; assay type: cell-based; conditions: Staphylococcus aureus
How it was run: as §1

S. aureus VRS1 = experiment: MIC by microdilution; assay type: cell-based; conditions: Staphylococcus aureus, MRSA
How it was run: as §1

S. aureus VRS2 = experiment: MIC by microdilution; assay type: cell-based; conditions: Staphylococcus aureus, MRSA
How it was run: as §1

S. epidermis ATCC 35547 = experiment: MIC by microdilution; assay type: cell-based
How it was run: (§2)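 CLSI broth microdilution in cation-adjusted Mueller Hinton II broth, final inoculum 5 × 10⁵ CFU/mL. Plates incubated at 35 °C and read after 16–20 or 20–24 h depending on species. MIC taken as the lowest concentration with no visible growth. All determinations in triplicate.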

[1] = system: S. hemolyticus ATCC 29970; experiment: MIC by microdilution; assay type: cell-based; conditions: Streptococcus pyogenes, ATCC29970
S. oralis ATCC 9811 = experiment: MIC by microdilution; assay type: cell-based; conditions: Streptococcus oralis, ATCC9811
How it was run: (§3)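 Streptococcal MICs came from CLSI broth microdilution in cation-adjusted Mueller Hinton II broth with 5% lysed horse blood. Final inoculum 5 × 10⁵ CFU/mL, incubation at 35 °C, read after 16–20 or 20–24 h depending on species. MIC was the lowest concentration without visible growth, determined in triplicate.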

S. pyogenes ATCC 49399 = experiment: MIC by microdilution; assay type: cell-based; conditions: Streptococcus pyogenes, ATCC49399
How it was run: as §3

E. faecalis ATCC 29212 = experiment: MIC by microdilution; assay type: cell-based; conditions: Enterococcus faecalis, ATCC29212
How it was run: as §2

E. faecalis 201 (Van S) = experiment: MIC by microdilution; assay type: cell-based; conditions: Enterococcus faecalis
How it was run: as §2

E. faecalis 99 (Van R) = experiment: MIC by microdilution; assay type: cell-based; conditions: Enterococcus faecalis
How it was run: as §2

[2] = system: E. faecium 119–39A (Van S); experiment: MIC by microdilution; assay type: cell-based; conditions: Enterococcus faecium
How it was run: as §2

E. faecium 106 (Van R) = experiment: MIC by microdilution; assay type: cell-based; conditions: Enterococcus faecium
How it was run: as §2

E. faecium NCTC 7171 = experiment: MIC by microdilution; assay type: cell-based; conditions: Enterococcus faecium, NCTC7171
How it was run: as §2

red blood cells = experiment: Hemolysis assay; assay type: cell-based, horse; conditions: horse RBCs, 37 °C, 1 h; 3% values at 64 μg/mL (32-fold above the MIC)
Pharmacokinetics in mice = assay type: in vivo
How it was run: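 Female ICR mice received a single 50 mg/kg dose, either iv in 10% DMSO/25% Tween-80/65% water or po by gavage (n = 3 per time point). Terminal blood was taken at 2 min–24 h after iv and 0.5–48 h after po, then centrifuged for plasma. Plasma was precipitated with acetonitrile containing internal standard and analysed by C18 UPLC-ESI(+)-MRM against calibration curves in blank mouse plasma.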

[3] = ICR, mouse, plasma, iv, 50 mg/kg
[4] = female, ICR, mouse, plasma, po, 50 mg/kg

Compound `Nc1ccc(-c2nc(-c3ccc(Oc4ccc(C(F)(F)F)cc4)cc3)no2)cc1` [Compound 4, 4-(3-(4-(4-(Trifluoromethyl)phenoxy)phenyl)-1,2,4-oxadiazol-5-yl)aniline] has an MIC (S. aureus ATCC 29213) of 2 µg/mL (≈ 5.03 µM), an MIC (S. aureus ATCC 27660) of 2 µg/mL (≈ 5.03 µM) and an MIC (S. aureus NRS100 (COL)) of 2 µg/mL (≈ 5.03 µM). The MIC (S. aureus NRS119) was 2 µg/mL (≈ 5.03 µM), the MIC (S. aureus NRS120) was 2 µg/mL (≈ 5.03 µM) and the MIC (S. aureus VRS1) was 2 µg/mL (≈ 5.03 µM). For the same compound, the MIC (S. aureus VRS2) was 2 µg/mL (≈ 5.03 µM), the MIC (S. epidermis ATCC 35547) was 2 µg/mL (≈ 5.03 µM) and the MIC [1] was 4 µg/mL (≈ 10.1 µM). For the same compound, the MIC (S. oralis ATCC 9811) was 32 µg/mL (≈ 80.5 µM), the MIC (S. pyogenes ATCC 49399) was 32 µg/mL (≈ 80.5 µM) and the MIC (E. faecalis ATCC 29212) was 2 µg/mL (≈ 5.03 µM). For the same compound, the MIC (E. faecalis 201 (Van S)) was greater than 32 µg/mL, the MIC (E. faecalis 99 (Van R)) was 2 µg/mL (≈ 5.03 µM) and the MIC [2] was 1 µg/mL (≈ 2.52 µM). For the same compound, the MIC (E. faecium 106 (Van R)) was 2 µg/mL (≈ 5.03 µM), the MIC (E. faecium NCTC 7171) was 2 µg/mL (≈ 5.03 µM) and the “hemolysis of red blood cells” value (red blood cells) was “not hemolytic at all”. It also gave an AUC(0-inf) (Pharmacokinetics in mice; [3]) of 153 µg·h/mL, a Vd (Pharmacokinetics in mice; [3]) of 0.72 L/kg and a clearance (Pharmacokinetics in mice; [3]) of 5.4 mL/min/kg. It also gave an AUC(0-inf) (Pharmacokinetics in mice; [4]) of 154 µg·h/mL, a Cmax (Pharmacokinetics in mice; [4]) of 10000 ng/mL and a Tmax (Pharmacokinetics in mice; [4]) of 2 h. For the same compound, the “higher systemic exposure relative to comparator compound” value (Pharmacokinetics in mice; mice, 50 mg/kg iv, compound 3 vs compound 2, compound 4 vs compound 3) was 3.5 fold and the “volume of distribution (in words)” value (Pharmacokinetics in mice; mice, single 50 mg/kg iv) was “large volume of distribution”.

`CC(=O)NC[C@H]1CN(c2ccc(N3CCOCC3)c(F)c2)C(=O)O1` [linezolid, reference compound] gave an MIC (S. aureus ATCC 29213) of 4 µg/mL (≈ 11.9 µM), an MIC (S. aureus ATCC 27660) of 2 µg/mL (≈ 5.93 µM) and an MIC (S. aureus NRS100 (COL)) of 2 µg/mL (≈ 5.93 µM). The MIC (S. aureus NRS119) was 32 µg/mL (≈ 94.9 µM), the MIC (S. aureus NRS120) was 32 µg/mL (≈ 94.9 µM) and the MIC (S. aureus VRS1) was 2 µg/mL (≈ 5.93 µM). For the same compound, the MIC (S. aureus VRS2) was 2 µg/mL (≈ 5.93 µM), the MIC (S. epidermis ATCC 35547) was 1 µg/mL (≈ 2.96 µM) and the MIC [1] was 2 µg/mL (≈ 5.93 µM). For the same compound, the MIC (S. oralis ATCC 9811) was 1 µg/mL (≈ 2.96 µM), the MIC (S. pyogenes ATCC 49399) was 1 µg/mL (≈ 2.96 µM) and the MIC (E. faecalis ATCC 29212) was 2 µg/mL (≈ 5.93 µM). For the same compound, the MIC (E. faecalis 201 (Van S)) was 2 µg/mL (≈ 5.93 µM), the MIC (E. faecalis 99 (Van R)) was 1 µg/mL (≈ 2.96 µM) and the MIC [2] was 2 µg/mL (≈ 5.93 µM). The MIC (E. faecium 106 (Van R)) was 1 µg/mL (≈ 2.96 µM) and the MIC (E. faecium NCTC 7171) was 2 µg/mL (≈ 5.93 µM).

In the case of `CN[C@H](CC(C)C)C(=O)N[C@H]1C(=O)N[C@@H](CC(N)=O)C(=O)N[C@H]2C(=O)N[C@H]3C(=O)N[C@H](C(=O)N[C@H](C(=O)O)c4cc(O)cc(O)c4-c4cc3ccc4O)[C@H](O)c3ccc(c(Cl)c3)Oc3cc2cc(c3O[C@@H]2O[C@H](CO)[C@@H](O)[C@H](O)[C@H]2O[C@H]2C[C@](C)(N)[C@H](O)[C@H](C)O2)Oc2ccc(cc2Cl)[C@H]1O` [vancomycin, reference compound], the MIC (S. aureus ATCC 27660) is reported as 1 µg/mL (≈ 0.69 µM), the MIC (S. aureus NRS100 (COL)) is reported as 2 µg/mL (≈ 1.38 µM) and the MIC (S. aureus NRS119) is reported as 2 µg/mL (≈ 1.38 µM). For the same compound, the MIC (S. aureus NRS120) was 2 µg/mL (≈ 1.38 µM), the MIC (S. aureus VRS1) was 512 µg/mL (≈ 353 µM) and the MIC (S. aureus VRS2) was 64 µg/mL (≈ 44.2 µM). It also gave an MIC (S. epidermis ATCC 35547) of 16 µg/mL (≈ 11 µM), an MIC [1] of 2 µg/mL (≈ 1.38 µM) and an MIC (S. oralis ATCC 9811) of 0.5 µg/mL (≈ 0.345 µM). It also gave an MIC (S. pyogenes ATCC 49399) of 0.6 µg/mL (≈ 0.414 µM), an MIC (E. faecalis ATCC 29212) of 2 µg/mL (≈ 1.38 µM) and an MIC (E. faecalis 201 (Van S)) of 1 µg/mL (≈ 0.69 µM). For the same compound, the MIC (E. faecalis 99 (Van R)) was 128 µg/mL (≈ 88.3 µM), the MIC [2] was 0.5 µg/mL (≈ 0.345 µM) and the MIC (E. faecium 106 (Van R)) was 256 µg/mL (≈ 177 µM). For the same compound, the MIC (E. faecium NCTC 7171) was 0.5 µg/mL (≈ 0.345 µM).
